1 compound from ChEMBL document CHEMBL4699650, “SAR Investigation and Discovery of Water-Soluble 1-Methyl-1,4-dihydroindeno[1,2-c]pyrazoles as Potent Tubulin Polymerization Inhibitors” (J Med Chem, 2020) can be followed below.

The structures appear in SMILES notation. Calls of active or inactive are those of the source. The rule behind the calls is not given here.

In data set [1] the test system is HepG2. The data set is described as follows: Induction of cell cycle arrest in human HepG2 cells assessed as accumulation in G1 phase at 10 nM incubated for 24 hrs by propidium iodide staining based flow cytometry (reference value: 60.76%). It counts as functional.
Data set [2] in a line: Aqueous solubility of compound in DMSO at pH 7.4 by HPLC analysis. It is filed as physicochemical. The note with it: aqueous medium. The gist of the method:
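Solubility measured at pH 7.4. DMSO stock (10 mg/mL) diluted in methanol to five levels to build an HPLC peak-area standard curve. Compound added to 1 mL buffer to make a saturated solution, and the peak area of that solution analysed by HPLC on a C18 column. Solubility calculated from the standard curve.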

In data set [3] the test system is HepG2. Kind of data set: Induction of apoptosis in human HepG2 cells assessed as early apoptotic cells at 20 nM incubated for 12 hrs by Annexin V-PE and 7-AAD staining based flow cytometry (reference value: 4.52%). It counts as functional. The gist of the method:
(§1)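 HepG2 cells seeded at 3 × 10⁵ cells/well, adhered overnight, exposed at 5, 10 or 20 nM for 12 or 24 h. Harvested into Annexin V binding buffer and stained with annexin V-PE and 7-AAD for 15 min at room temperature in the dark, then analysed by flow cytometry. Gates: live (−/−), early apoptotic (+/−), late apoptotic (+/+), necrotic (−/+).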
(Flow cytometry measures light scatter and fluorescence of single cells or particles in a stream.)

The subject of a further data set is A549. Kind of data set: Antiproliferation activity against human A549 cells assessed as cell growth inhibition measured after 72 hrs by MTT assay. It counts as functional. The gist of the method: (§2)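 Cells grown in RPMI-1640 with 10% FBS at 37 °C, 5% CO2, seeded at 4−7 × 10³ cells/well and left to adhere overnight. Exposed to a range of concentrations for 72 h, then MTT (2.5 mg/mL stock) added for 4 h. Formazan dissolved in DMSO and absorbance read at 570 nm. GI50 taken as the concentration giving 50% growth inhibition, reported as mean ± SD of at least three independent experiments.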
Background: Formazan colour is commonly taken as a measure of viable cells.

A short description of data set [4]: Toxicity in Balb/c nude mouse xenografted with human HepG2 cells assessed as change in body weight at 25 mg/kg, po qd administered for 21 days measured at 3 days interval during compound dosing (reference value: - 17.2 % ). It counts as organism-based. The note with it: in vivo, 504 h, time 21 day. The method, boiled down: (§3)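 Nude mice received 200 μL PBS with HepG2 cells (1 × 10⁷ cells/mL) subcutaneously in the right armpit. At 90 mm³ tumour volume, randomized to 5 per group. Dosed 25 mg/kg as a 2.5 mg/mL distilled-water solution, intragastric once daily for 21 days; distilled water as vehicle. Body weight recorded every 3 days; change given as initial vs end weight.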
On the technique in general: Xenograft models place foreign cells or tissue in a host animal.

The subject of data set [5] is HepG2. Kind of data set: Induction of apoptosis in human HepG2 cells assessed as live cells at 10 nM incubated for 24 hrs by Annexin V-PE and 7-AAD staining based flow cytometry (reference value: 93.2%). It counts as functional. The method, boiled down: as §1
Data set [6] concerns HepG2. Kind of data set: Induction of cell cycle arrest in human HepG2 cells assessed as accumulation in S phase at 5 nM incubated for 24 hrs by propidium iodide staining based flow cytometry (reference value: 26.65%). It counts as functional.
Data set [7] can be described thus: Toxicity in Balb/c nude mouse xenografted with human HepG2 cells assessed as change in body weight at 10 mg/kg, iv administered every 2 days for 21 days (reference value: 7.8 % ). It counts as organism-based. To be noted: in vivo, 504 h, time 21 day.
The test system of another data set is HCT-116. The data set is described as follows: Antiproliferation activity against human HCT116 cells assessed as cell growth inhibition measured after 72 hrs by MTT assay. It is filed as functional. The gist of the method: as §2
The subject of data set [8] is HepG2. Kind of data set: Induction of apoptosis in human HepG2 cells assessed as live cells at 5 nM incubated for 12 hrs by Annexin V-PE and 7-AAD staining based flow cytometry (reference value: 92.1%). It counts as functional. The method, boiled down: as §1
Data set [9] can be described thus: Toxicity in Balb/c nude mouse xenografted with human HepG2 cells assessed as adverse signs at 5 to 10 mg/kg, iv administered every 2 days for 21 days. It counts as organism-based. The note with it: in vivo, 504 h, dose 5-10 mg/kg, time 21 day.
Data set [10] is described as follows: Lipophilicity, log P of the compound in DMSO and n-octanol at pH 7.4 incubated for 10 hrs under stirred condition by HPLC analysis. It is filed as physicochemical. To be noted: n-octanol / aqueous phase pH 7.4, pH 7.4. The method, boiled down: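 Partition between n-octanol and water: mixture stirred at room temperature for 10 h, then left at 4 °C overnight. Each phase analysed separately by HPLC on a C18 column. Log P taken from the ratio of peak areas in n-octanol and water.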

Data set [11] concerns HepG2. The data set is described as follows: Induction of apoptosis in human HepG2 cells assessed as live cells at 5 nM incubated for 24 hrs by Annexin V-PE and 7-AAD staining based flow cytometry (reference value: 93.2%). It is filed as functional. The method, boiled down: as §1
The subject of data set [12] is HepG2. The data set is described as follows: Induction of cell cycle arrest in human HepG2 cells assessed as accumulation in G1 phase at 5 nM incubated for 24 hrs by propidium iodide staining based flow cytometry (reference value: 60.76%). It counts as functional.
In data set [13] the test system is HepG2. The data set is described as follows: Induction of apoptosis in human HepG2 cells assessed as necrotic cells at 10 nM incubated for 24 hrs by Annexin V-PE and 7-AAD staining based flow cytometry (reference value: 0.34 %). It is filed as functional. The gist of the method:
as §1

Data set [14] concerns HepG2. The data set is described as follows: Induction of apoptosis in human HepG2 cells assessed as live cells at 20 nM incubated for 24 hrs by Annexin V-PE and 7-AAD staining based flow cytometry (reference value: 93.2%). It is filed as functional. The gist of the method:
as §1

The nature of data set [15]: Toxicity in Balb/c nude mouse xenografted with human HepG2 cells assessed as adverse signs at 25 mg/kg, po qd administered for 21 days. To be noted: in vivo, 504 h, time 21 day. It counts as organism-based. The method, boiled down: as §3
Data set [16] relates to HepG2. The data set is described as follows: Induction of apoptosis in human HepG2 cells assessed as increase in Bax expression incubated for 24 hrs by Western blot analysis. It counts as functional, cell-based. The note with it: dose nM 2.5-20, time 24.0 hrs. The gist of the method:
(§4)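 Lysates (20 μg protein) separated by 10% PAGE and blotted to PVDF. Probed for Bax, Bcl-2, cleaved caspase-3 and cleaved PARP, detected by ECL and quantified by densitometry.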

The test system of data set [17] is HepG2. Kind of data set: Induction of apoptosis in human HepG2 cells assessed as necrotic cells at 20 nM incubated for 12 hrs by Annexin V-PE and 7-AAD staining based flow cytometry (reference value: 0.55 %). It counts as functional. The method, boiled down: as §1
Data set [18] relates to HepG2. Kind of data set: Antitumor activity against human HepG2 cells xenografted in Balb/c nude mouse assessed as reduction in tumor volume at 10 mg/kg, iv administered every 2 days for 21 days and measured at 3 days interval during compound dosing. It counts as functional. Also noted: scale not given: the % may be the effect or the level left. The note with it: time 21 day. The gist of the method:
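Nude mice received 200 μL PBS containing HepG2 at 1 × 10⁷ cells/mL subcutaneously in the right armpit. Randomised at 90 mm³ tumour volume, five per group. Compound given iv as a 2.0 mg/mL solution in distilled water, 5 or 10 mg/kg every two days for 21 days, with a water vehicle group. Tumour volume (L × W²/2) and body weight recorded every 3 days. Inhibition = (1 − RTV treated/RTV vehicle) × 100%.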

The nature of data set [19]: Cytotoxicity against human L02 cells assessed as assessed as cell growth inhibition measured after 72 hrs by MTT assay. It counts as cell-based. The method, boiled down:
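LO2 normal liver cells cultured in RPMI-1640/10% FBS at 37 °C, 5% CO2 and seeded at 4−7 × 10³ cells/well. Graded concentrations applied for 72 h, then MTT readout at 570 nm. GI50 is the concentration giving 50% growth inhibition, mean ± SD of at least three independent experiments.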

Data set [20] deals with HepG2. The data set is described as follows: Induction of apoptosis in human HepG2 cells assessed as PARP cleavage at 2.5 to 20 nM incubated for 24 hrs by western blot analysis. It counts as functional, cell-based. The note with it: dose nM 2.5-20, time 24.0 hrs. The method, boiled down:
as §4

As to `CCOc1cccc(Nc2nn(C)c3c2Cc2cc(OCC)c(OCCCN)cc2-3)c1`, the Activity is on record as 17.07% with HepG2 [1]; 14.5% in the data set on HepG2 [3]; -18.5% in data set [4]; 75.5% in the data set with HepG2 [5]; 30.66% with HepG2 [6]; 6.9% in data set [7]. Besides, the Activity in the data set on HepG2 [8] is on record as 90.4%; in [9], “Non-Toxic”; in the data set on HepG2 [11] it was 85.6%; in the data set with HepG2 [12], 49.56%; in the data set with HepG2 [13], 0.61%; in the data set with HepG2 [14], 50.2%. Besides, the Activity result in [15] was “Non-Toxic”; with HepG2 [16], “Dose-dependent effect”; with HepG2 [17], 1.36%; in the data set with HepG2 [18], 68%. The compound also had a solubility in data set [2] of more than 1000 µg/mL. In addition, the figures for the GI50 with A549 and with HCT-116 were 3.7 nM and 2.4 nM, respectively. In [10], this compound displayed a logD at 10 h of 1.7. Besides, the 50% growth inhibitory concentration (GI50) at 72 h in data set [19] is 284 nM. Besides, the outcome in the data set on HepG2 [20] was Active.

What is called solubility is the dissolved amount per volume that the medium holds. As a reminder, the GI50 is the concentration at which growth is held to half of that of the control. What is called logD is the decadic logarithm of the distribution of all forms, ionised or not, between an organic phase and buffer at a given pH.
